Broadly, the EC50 is the concentration needed to bring the measured effect to its halfway point. Higher therefore signals a less potent agent. For orientation: IC50 means the concentration at which inhibition is half-maximal. A lower IC50 goes with higher potency.

For twelve compounds, EC50 and IC50 results are on record in ChEMBL document CHEMBL1129588, “Development of potent thrombin receptor antagonist peptides” (J Med Chem, 1996).

The nature of assay [1]: Concentration to stimulate human platelet aggregation. Type of assay: functional. In a few lines: (§1)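 Peptides were added alone to gel-filtered human platelets, and aggregation was read by microtiter turbidity. EC₅₀ is the concentration stimulating 50% of maximum aggregation. N is the number of determinations. A peptide is called a partial agonist where maximum aggregation was not reached experimentally.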

Assay [2] addresses T1, Proteinase-activated receptor 1 (Homo sapiens, UniProt P25116).
T1 sequence (P25116 whole entry): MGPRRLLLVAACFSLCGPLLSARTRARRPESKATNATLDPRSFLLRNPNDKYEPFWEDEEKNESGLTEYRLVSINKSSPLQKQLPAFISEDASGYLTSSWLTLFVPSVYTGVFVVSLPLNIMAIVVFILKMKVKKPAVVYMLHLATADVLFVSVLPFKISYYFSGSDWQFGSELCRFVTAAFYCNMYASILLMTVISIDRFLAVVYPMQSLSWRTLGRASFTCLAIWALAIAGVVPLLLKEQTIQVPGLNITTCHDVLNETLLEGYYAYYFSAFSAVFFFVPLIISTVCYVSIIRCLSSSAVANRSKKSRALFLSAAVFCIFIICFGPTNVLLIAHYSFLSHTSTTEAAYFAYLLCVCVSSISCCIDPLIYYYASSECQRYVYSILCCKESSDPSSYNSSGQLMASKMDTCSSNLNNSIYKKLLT

Assay [3] deals with T1, Proteinase-activated receptor 1. As to the kind of experiment: Concentration of compound required to inhibit agonist ([…], at 3 uM) induced platelet aggregation by 50%; PA=not experimentally achieved. Type of assay: functional. The procedure, abridged:
(§2)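 Gel-filtered human platelets in a microtiter turbidity aggregation assay, preincubated with test peptide and then stimulated with SFLLRNP-NH₂ at 3 μM. […] N is the number of determinations.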

For assay [4] the target is unchanged. As to the kind of experiment: Effective concentration of compound for stimulation of 50% maximum platelet aggregation; PA=not experimentally achieved. Type of assay: functional. In a few lines: as §1
For assay [5] the target is unchanged. The assay can be described thus: Concentration of compound required to inhibit agonist ([…], at 3 uM) induced platelet aggregation by 50%;PA=not experimentally achieved. Type of assay: functional. In a few lines:
as §2

Non-standard residues stand in square brackets, D forms with d. Residues, ends and D or L forms follow the SMILES beside them. *: point of attachment. Phe(4-guanidino) = N=C(N)Nc1ccc(C[C@H](N)C(=O)O)cc1; Phe(4-F) = N[C@@H](Cc1ccc(F)cc1)C(=O)O; 1Nal = N[C@@H](Cc1cccc2ccccc12)C(=O)O; 2Nal = N[C@@H](Cc1ccc2ccccc2c1)C(=O)O; Thiophene3carbonyl = O=C(c1ccsc1)*; Tic = O=C(O)[C@@H]1Cc2ccccc2CN1; Thz = O=C(O)[C@@H]1CSCN1; X1 = O=C(c1ccoc1)*; βAla = NCCC(=O)O

In turn, `CC(C)C[C@H](NC(=O)[C@H](CC(C)C)NC(=O)[C@H](Cc1ccc(F)cc1)NC(=O)[C@@H](N)CO)C(=O)N[C@@H](CCCN=C(N)N)C(N)=O` came in with an EC50 in assay [1] of 130 nM.

As to `C/C=C/C=C/CC(=O)N(C(C)=O)[C@@H](Cc1ccc(F)cc1)C(=O)N[C@@H](Cc1ccc(NC(=N)N)cc1)C(=O)N[C@@H](CC(C)C)C(=O)N[C@@H](CCCN=C(N)N)C(N)=O`, the IC50 is 24 nM in assay [2] and “Not Active” in assay [3]. For the compound `CC(=O)N1CSC[C@H]1C(=O)N[C@@H](Cc1ccccc1)C(=O)N[C@@H](CC(C)C)C(=O)N[C@@H](CC(C)C)C(=O)N[C@@H](CCCN=C(N)N)C(N)=O` (Ac-[Thz]FLLR-NH2), the half-maximal effective concentration (EC50) in assay [1] was greater than 300000 nM. The same measure, in the same setting: for `CC(=O)NCCC(=O)N[C@@H](Cc1ccccc1)C(=O)N[C@@H](CC(C)C)C(=O)N[C@@H](CC(C)C)C(=O)N[C@@H](CCCN=C(N)N)C(N)=O` (Ac-[βAla]FLLR-NH2) the value was 1800 nM; for `CC(C)C[C@H](NC(=O)[C@H](Cc1cccc2ccccc12)NC(=O)[C@H](Cc1ccc(F)cc1)NC(=O)[C@@H](N)CO)C(=O)N[C@@H](CCCN=C(N)N)C(N)=O` (H-S[Phe(4-F)][1Nal]LR-NH2), 160 nM; for `CC(C)C[C@H](NC(=O)[C@H](Cc1ccc2ccccc2c1)NC(=O)[C@H](Cc1ccc(F)cc1)NC(=O)[C@@H](N)CO)C(=O)N[C@@H](CCCN=C(N)N)C(N)=O` (H-S[Phe(4-F)][2Nal]LR-NH2), 80 nM. The same measure, in the same setting: then `CC(C)C[C@H](NC(=O)[C@H](Cc1ccc(F)cc1)NC(=O)[C@H](Cc1ccc(F)cc1)NC(=O)[C@@H](N)CO)C(=O)N[C@@H](CCCN=C(N)N)C(N)=O` (H-S[Phe(4-F)][Phe(4-F)]LR-NH2), with 100 nM; and `CC(C)C[C@H](NC(=O)[C@H](Cc1ccc(NC(=N)N)cc1)NC(=O)[C@H](Cc1ccc(F)cc1)NC(=O)[C@@H](N)CO)C(=O)N[C@@H](CCCN=C(N)N)C(N)=O` (H-S[Phe(4-F)][Phe(4-guanidino)]LR-NH2), with 40 nM. The same measure, in the same setting: for `CC(C)C[C@H](NC(=O)[C@@H]1Cc2ccccc2CN1C(=O)[C@H](Cc1ccc(F)cc1)NC(=O)[C@@H](N)CO)C(=O)N[C@@H](CCCN=C(N)N)C(N)=O` (H-S[Phe(4-F)][Tic]LR-NH2) the value was 470 nM; for `CC(C)C[C@H](NC(=O)[C@H](CC(C)C)NC(=O)[C@H](Cc1ccccc1)NC(=O)[C@@H]1CSCN1)C(=O)N[C@@H](CCCN=C(N)N)C(N)=O` (H-[Thz]FLLR-NH2), 46000 nM. In the case of `CC(C)C[C@H](NC(=O)[C@H](Cc1ccc(NC(=N)N)cc1)NC(=O)[C@H](Cc1ccc(F)cc1)NC(=O)c1ccsc1)C(=O)N[C@@H](CCCN=C(N)N)C(N)=O` (Thiophene3carbonyl-[Phe(4-F)][Phe(4-guanidino)]LR-NH2), the EC50 result in assay [4] is recorded as “Not Active”. This compound also gave an IC50 in assay [2] of 24 nM. On to `CC(C)C[C@H](NC(=O)[C@H](Cc1ccc(NC(=N)N)cc1)NC(=O)[C@H](Cc1ccc(F)cc1)NC(=O)c1ccoc1)C(=O)N[C@@H](CCCN=C(N)N)C(N)=O` (X1-[Phe(4-F)][Phe(4-guanidino)]LR-NH2), for which, in assay [5], the EC50 result is “Not Active”. Also, inhibition in assay [2] was half-maximal at 29 nM (IC50).
